# “And” between values parts separate entries of the source, which are not always exact repeats. Equal entries are not always repeated.
# Test system: HIV-1
# Assay: Phase IIa monotherapy study: antiviral effect
# Assay type: in vivo, HIV-1–positive, treatment-naive adults
# Conditions: for Plasma HIV-1 RNA change from baseline to nadir, mean (SD): n = 6; for Modeled plasma HIV-1 RNA maximum change (nadir), least squares mean (90% CI): mixed-effects model
# Outline: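 Randomized, double-blind, placebo-controlled oral monotherapy, once daily after a moderate-fat meal (≥400 calories, ≥120 from fat) taken 30 minutes before dosing. Part 1: 10 or 200 mg for 10 days. Part 2: 40–140 mg for 7 days, then combination ART from day 8. Plasma HIV-1 RNA endpoints were maximum change and change to day 11 (part 1) or day 8 (part 2). Maximum change was fitted by a mixed-effects linear model; dose–response by an Emax model pooling both parts (ED50).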
# [1] = 10 mg once daily, part 1 (10 days)
# [2] = 40 mg once daily, part 2 (7 days)
# [3] = 80 mg once daily, part 2 (7 days)
# [4] = 140 mg once daily, part 2 (7 days)
# [5] = 200 mg once daily, part 1 (10 days)
structure (smiles),measurement,setting,value
C=C(C)[C@@H]1CC[C@]2(NCCN3CCS(=O)(=O)CC3)CC[C@]3(C)[C@H](CC[C@@H]4[C@@]5(C)CC=C(C6=CC[C@@](CF)(C(=O)O)CC6)C(C)(C)[C@@H]5CC[C@]43C)[C@@H]12 [GSK’254],Maximum change in HIV-1 RNA,"10 mg once daily, 10 days",−0.4 log10
same,"Plasma HIV-1 RNA change from baseline to nadir, mean (SD)",[1],−0.36 (0.25) log10 copies/mL
same,"Modeled plasma HIV-1 RNA maximum change (nadir), least squares mean (90% CI)",[1],−0.34 (−.67 to −.00) log10 copies/mL
same,"Plasma HIV-1 RNA change from baseline to primary endpoint, mean (SD)","10 mg once daily, part 1, Day 11, n = 6",−0.22 (0.31) log10 copies/mL
same,Maximum change in HIV-1 RNA,"40 mg once daily, 7 days",−1.2 log10
same,"Plasma HIV-1 RNA change from baseline to nadir, mean (SD)",[2],−1.18 (0.44) log10 copies/mL
same,"Modeled plasma HIV-1 RNA maximum change (nadir), least squares mean (90% CI)",[2],−1.05 (−1.29 to −.82) log10 copies/mL
same,"Plasma HIV-1 RNA change from baseline to primary endpoint, mean (SD)","40 mg once daily, part 2, Day 8, n = 6",−1.18 (0.44) log10 copies/mL
same,Maximum change in HIV-1 RNA,"80 mg once daily, 7 days",−1.0 log10
same,"Plasma HIV-1 RNA change from baseline to nadir, mean (SD)",[3],−1.02 (0.33) log10 copies/mL
same,"Modeled plasma HIV-1 RNA maximum change (nadir), least squares mean (90% CI)",[3],−0.94 (−1.16 to −.72) log10 copies/mL
same,"Plasma HIV-1 RNA change from baseline to primary endpoint, mean (SD)","80 mg once daily, part 2, Day 8, n = 6",−1.02 (0.33) log10 copies/mL
same,Maximum change in HIV-1 RNA,"140 mg once daily, 7 days",−1.5 log10
same,"Plasma HIV-1 RNA change from baseline to nadir, mean (SD)",[4],−1.49 (0.27) log10 copies/mL
same,"Modeled plasma HIV-1 RNA maximum change (nadir), least squares mean (90% CI)",[4],−1.49 (−1.70 to − 1.28) log10 copies/mL
same,"Plasma HIV-1 RNA change from baseline to primary endpoint, mean (SD)","140 mg once daily, part 2, Day 8, n = 6",−1.45 (0.24) log10 copies/mL
same,Maximum change in HIV-1 RNA,"200 mg once daily, 10 days",−2.0 log10
same,"Plasma HIV-1 RNA change from baseline to nadir, mean (SD)",[5],−2.01 (0.33) log10 copies/mL
same,"Modeled plasma HIV-1 RNA maximum change (nadir), least squares mean (90% CI)",[5],−1.93 (−2.24 to −1.62) log10 copies/mL
same,"Plasma HIV-1 RNA change from baseline to primary endpoint, mean (SD)","200 mg once daily, part 1, Day 11, n = 6",−1.96 (0.34) log10 copies/mL
same,Maximum mean decline from baseline in HIV-1 RNA,10-mg dose,0.36 log10
same,Participants with >1.5-log10 decline in HIV-1 RNA from baseline at Day 8,40-mg group (n = 6),1 participants
same,Maximum mean decline in HIV-1 RNA,140-mg group,1.5 log10
same,Participants with >1.5-log10 decline in HIV-1 RNA from baseline at Day 8,140-mg group (n = 6),3 participants
same,Maximum mean decline in HIV-1 RNA,200-mg group,2.0 log10
same,Decline from baseline in HIV-1 RNA at day 11 in all participants,"200-mg group, day 11",> 1.5 log10
same,Half maximal effective dose (ED50),"Emax nonlinear model, maximum change in HIV-1 RNA to day 8 vs dose, once daily",42.67 mg and 42.7 mg and ~ 43 mg
same,Decline in HIV-1 RNA,"doses ≥40 mg, regardless of dosing duration",≥ 1 log10
same,Potency as an antiviral (maximum change in HIV-1 RNA),monotherapy,2 log10
same,Median time to nadir in HIV-1 RNA,part 1 (10 days dosing),11.5 days
same,Median time to nadir in HIV-1 RNA,part 2 (7 days dosing),8.0 days

# — PMC9536290 (Clinical Infectious Diseases: An Official Publication of …, 2022)
